Activity calls are given as the source filed them. The calls are words filed in the database; no cut-off is given here.
Legend:
[1] = target: T1, High affinity 3',5'-cyclic-AMP phosphodiesterase 7A (Homo sapiens, UniProt Q13946); experiment: Inhibition of PDE7A assessed as hydrolysis of [3H]cAMP at 10 uM after 20 mins by scintillation proximity assay
Summary of the method: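 PDE7A1 enzyme (0.02 units) incubated with 5 nCi [³H]cAMP plus inhibitor in kit assay buffer, 20 min at 30 °C. Scintillation binding beads (1 mg) then added to capture [³H]AMP, shaken 1 h at room temperature, settled 30 min, radioactivity counted.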

Microglia [2] = experiment: Antiinflammatory activity against rat microglial assessed as inhibition of LPS-induced nitrite production at 30 uM administered 1 hr before LPS challenge measured after 24 hrs by Griess reaction; format: functional
Summary of the method: (§1)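 Rat microglia shaken off 15-day mixed glial cultures and kept in HAMS/DMEM (1:1) with 10% FBS plus 10 ng/ml GM-CSF; purity >98% by OX42 staining. Cells were pretreated with compound for 1 h, then given LPS for 24 h. Nitrite in the medium was measured by Griess reaction. Means ± SD of three independent experiments.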

Astrocyte [3] = experiment: Antiinflammatory activity against P2 rat astrocytes assessed as inhibition of LPS-induced nitrite production at 30 uM administered 1 hr before LPS challenge measured after 24 hrs by Griess reaction; format: functional, cell-based
Summary of the method: (§2)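 Astrocytes from neonatal (P2) rat cortex, grown in HAMS/DMEM (1:1) with 10% FBS, shaken to remove microglia and oligodendrocytes, then expanded. Cells were pretreated with compound for 1 h, then stimulated with LPS for 24 h. Nitrite in the medium was measured by Griess reaction. Means ± SD of three independent experiments.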

Mus musculus = experiment: Neuroprotective effect against middle cerebral artery occlusion-induced focal cerebral ischemia in Swiss mouse stroke model assessed as reduction in infarct volume at 5 mg/kg after 15 mins (reference value: 15.4 +/- 1.1 %); format: functional; design: scale not given: the % may be the effect or the level left
Cerebral cortex neuron = experiment: Antiinflammatory activity against E18 rat primary cortical neurons assessed as inhibition of […] at 30 uM […] measured after 24 hrs by Griess reaction; format: functional, cell-based
Summary of the method: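 Rat E18 cortical neurons, plated on poly-lysine/gelatin and kept in Neurobasal with B-27, used at 7 days in culture. They were exposed for 24 h, with or without inhibitor, to cell-free supernatant from LPS-stimulated primary microglia. Nitrite in the medium was measured by Griess reaction. Means ± SD of three independent experiments.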

[4] = Permeability of the compound after 2.5 hrs by PAMPA-BBB assay
Astrocyte [5] = experiment: Antiinflammatory activity against P2 rat astrocytes assessed as inhibition of LPS-induced nitrite production at 10 uM administered 1 hr before LPS challenge measured after 24 hrs by Griess reaction; format: functional, cell-based; summary of the method: as §2
[6] = target: T1, High affinity 3',5'-cyclic-AMP phosphodiesterase 7A; experiment: Inhibition of PDE7A assessed as hydrolysis of [3H]cAMP after 20 mins by scintillation proximity assay
Summary of the method: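 Purified PDE7A1 (0.02 units) was incubated with 5 nCi [3H]cAMP and inhibitor in kit assay buffer for 20 min at 30 °C. Scintillation beads binding [3H]AMP were added, shaken 1 h at room temperature and left to settle 30 min, then radioactivity was counted. IC50 came from a sigmoidal dose-response fit of radioactivity vs log concentration.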

Microglia [7] = experiment: Antiinflammatory activity against rat microglial assessed as inhibition of LPS-induced nitrite production at 10 uM administered 1 hr before LPS challenge measured after 24 hrs by Griess reaction; format: functional; summary of the method: as §1
Microglia [8] = experiment: Antiinflammatory activity against rat microglial assessed as inhibition of LPS-induced nitrite production at 1 uM administered 1 hr before LPS challenge measured after 24 hrs by Griess reaction; format: functional; summary of the method: as §1

T1 sequence (Q13946 whole entry): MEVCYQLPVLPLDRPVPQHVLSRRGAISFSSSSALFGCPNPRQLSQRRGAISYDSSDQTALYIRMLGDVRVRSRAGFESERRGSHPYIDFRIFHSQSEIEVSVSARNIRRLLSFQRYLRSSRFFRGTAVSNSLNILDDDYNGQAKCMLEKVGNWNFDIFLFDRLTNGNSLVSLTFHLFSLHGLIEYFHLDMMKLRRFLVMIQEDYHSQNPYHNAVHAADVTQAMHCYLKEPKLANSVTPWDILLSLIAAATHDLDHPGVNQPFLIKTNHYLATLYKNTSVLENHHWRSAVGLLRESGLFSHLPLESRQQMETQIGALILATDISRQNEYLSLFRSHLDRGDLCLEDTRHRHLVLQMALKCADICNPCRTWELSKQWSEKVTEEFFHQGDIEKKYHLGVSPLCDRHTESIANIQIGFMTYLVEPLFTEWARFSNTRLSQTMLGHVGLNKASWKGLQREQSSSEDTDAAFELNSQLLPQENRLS

O=c1c2ccncc2[nH]c(=S)n1-c1ccccc1
inhibition [1]: 9.3%

S=c1[nH]c2ccccc2c(=S)n1-c1ccccc1
Activity (Microglia [2]): Active
Activity (Astrocyte [3]): Active
Activity (Mus musculus): 10.8%
Activity (Cerebral cortex neuron): Active
Papp at 2.5 h [4]: 23.8 ×10⁻⁶ cm/s

Cc1cccc2c(=O)n(-c3ccccc3Br)c(=S)[nH]c12
Activity (Microglia [2]): Active
Activity (Astrocyte [3]): Active
Activity (Cerebral cortex neuron): Active
Papp at 2.5 h [4]: 23.9 ×10⁻⁶ cm/s

O=c1c2cccnc2[nH]c(=S)n1-c1ccccc1
inhibition [1]: -3.1%

COc1cc2[nH]c(=S)n(-c3ccccc3)c(=O)c2cc1OC
inhibition [1]: 13.2%

O=c1c2ccccc2[nH]c(=S)n1-c1cccnc1
inhibition [1]: 10%

COc1ccc(CCn2c(=O)[nH]c3ccccc3c2=O)cc1
inhibition [1]: -7.2%

O=c1c2cccnc2[nH]c(=S)n1-c1cccc(Br)c1
inhibition [1]: 12.8%

O=c1c2cccc(Cl)c2[nH]c(=S)n1-c1ccccc1Br
inhibition [1]: 63.4%
Activity (Astrocyte [5]): Active
IC50 [6]: 1.8 µM
Activity (Microglia [7]): Active

O=c1c2ccccc2[nH]c(=S)n1-c1ccccc1
Activity (Microglia [2]): Active
Activity (Astrocyte [3]): Active
Activity (Cerebral cortex neuron): Active

O=c1c2ccccc2[nH]c(=S)n1CCN1CCCCC1
inhibition [1]: 21.2%

O=c1[nH]c2ccccc2c(=O)n1-c1ccc(Br)cc1F
inhibition [1]: 2.5%

O=c1c2ccncc2[nH]c(=S)n1-c1cccnc1
inhibition [1]: 2.7%

COc1ccc(Cn2c(=O)[nH]c3ccccc3c2=O)cc1
inhibition [1]: 9.3%

Cc1cc(Br)c2[nH]c(=S)n(-c3ccccc3)c(=O)c2c1
inhibition [1]: 4%

COc1cc2[nH]c(=S)n(CCN3CCOCC3)c(=O)c2cc1OC
inhibition [1]: 17.9%

COc1cc2[nH]c(=S)n(CCN3CCCCC3)c(=O)c2cc1OC
inhibition [1]: 12.7%

COc1cc2[nH]c(=S)n(-c3cccnc3)c(=O)c2cc1OC
inhibition [1]: 19%

CCn1cc(C(=O)O)c(=O)c2cc(F)c(N3CCNCC3)nc21 [ENOXACIN]
Papp at 2.5 h [4]: 1.2 ×10⁻⁶ cm/s

COc1ccc(CCn2c(=O)[nH]c3ccc(Br)cc3c2=O)cc1
inhibition [1]: -8.3%

COc1ccc(CCn2c(=O)[nH]c3cnccc3c2=O)cc1
inhibition [1]: 22.1%

CNCCCN1c2ccccc2CCc2ccccc21 [DESIPRAMINE]
Papp at 2.5 h [4]: 15.7 ×10⁻⁶ cm/s

COc1ccc(Cn2c(=O)[nH]c3ncccc3c2=O)cc1
inhibition [1]: 8%

CN(C)CCCN1c2ccccc2Sc2ccccc21 [PROMAZINE]
Papp at 2.5 h [4]: 7.7 ×10⁻⁶ cm/s

O=c1c2cccc(Cl)c2[nH]c(=S)n1-c1c(F)cccc1F
Activity (Microglia [8]): Active
inhibition [1]: 74.9%
Activity (Astrocyte [5]): Active
IC50 [6]: 6.1 µM

Cn1c(=O)c2c(ncn2C)n(C)c1=O [CAFFEINE]
Papp at 2.5 h [4]: 1.7 ×10⁻⁶ cm/s

O=c1c2ccccc2[nH]c(=S)n1CCN1CCOCC1
inhibition [1]: 13.2%

— ChEMBL document CHEMBL1926561, “Neuroprotective efficacy of quinazoline type phosphodiesterase 7 inhibitors in cellular cultures and experimental stroke model” (Eur J Med Chem, 2012)
